Data: ChEMBL document CHEMBL1134594 (J Med Chem, 2001)
Where a SMILES comes first, the peptide text is derived from it. Bridges are numbered along the chain shown (N, C = ends).

Assays:
Glucagon receptor = Glucagon receptor (Rattus norvegicus, UniProt P30082); test: Glucagon receptor binding measured as 50% inhibitory concentration
Procedure, shortened: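 Membranes (50 µg protein) were taken from the livers of male Sprague Dawley rats (200-250 g), purified on a sucrose gradient. […] Nonspecific binding was defined with excess unlabeled peptide and subtracted. Run in triplicate, repeated twice.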

[1] = target: Adenylate cyclase (Rattus norvegicus) (UniProt D4A3N4+P26770+Q04400+P26769+Q03343+P40146+Q8CFM9+P21932); test: Adenylate cyclase activity measured as percentage stimulation; assay type: protein assay; design: concentration or dose not given beside the values
Adenylate cyclase = test: Adenylate cyclase activity measured as 50% inhibitory concentration; assay type: protein assay

Glucagon receptor, sequence (P30082 whole entry): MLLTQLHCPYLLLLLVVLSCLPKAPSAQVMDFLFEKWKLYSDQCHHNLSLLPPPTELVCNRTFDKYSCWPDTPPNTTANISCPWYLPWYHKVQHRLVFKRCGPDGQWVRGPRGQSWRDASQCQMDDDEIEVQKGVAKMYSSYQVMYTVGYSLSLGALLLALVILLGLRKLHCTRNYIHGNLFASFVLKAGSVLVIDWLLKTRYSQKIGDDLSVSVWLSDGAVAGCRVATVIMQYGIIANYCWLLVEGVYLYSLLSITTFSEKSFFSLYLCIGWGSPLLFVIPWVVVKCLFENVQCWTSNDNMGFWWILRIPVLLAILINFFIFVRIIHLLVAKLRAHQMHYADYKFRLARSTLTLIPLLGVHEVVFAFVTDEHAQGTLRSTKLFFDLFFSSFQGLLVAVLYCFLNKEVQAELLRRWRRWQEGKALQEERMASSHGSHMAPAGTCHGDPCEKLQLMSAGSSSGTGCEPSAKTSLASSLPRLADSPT

Row | IC50 (Glucagon receptor) | Activity [1] | EC50 (Adenylate cyclase) | Compound
1 | 101 nM | 23% | 9200 nM | CSCC[C@H](NC(=O)[C@H](CC(C)C)NC(=O)[C@H](Cc1c[nH]c2ccccc12)NC(=O)[C@H](CCC(N)=O)NC(=O)[C@@H](NC(=O)[C@H](Cc1ccccc1)NC(=O)[C@H](CC(=O)O)NC(=O)[C@H](CCC(N)=O)NC(=O)[C@H](C)NC(=O)[C@H](CCCN=C(N)N)NC(=O)[C@H](CCCN=C(N)N)NC(=O)[C@H](CO)NC(=O)[C@H](CC(=O)O)NC(=O)[C@H](CC(C)C)NC(=O)[C@H](Cc1ccc(O)cc1)NC(=O)[C@H](CCCCN)NC(=O)[C@H](CO)NC(=O)[C@H](Cc1ccc(O)cc1)NC(=O)[C@H](CC(=O)O)NC(=O)[C@H](CO)NC(=O)[C@@H]1CSSC[C@H](NC(=O)[C@@H](N)Cc2c[nH]cn2)C(=O)N[C@@H](CCC(N)=O)C(=O)NCC(=O)N[C@@H]([C@@H](C)O)C(=O)N[C@@H](Cc2ccccc2)C(=O)N1)C(C)C)C(=O)N[C@@H](CC(N)=O)C(=O)N[C@H](C(=O)O)[C@@H](C)O (H-HCQGTFCSDYSKYLDSRRAQDFVQWLMNT-OH; disulfide 2-7)
2 | 13.6 nM |  |  | CSCC[C@H](NC(=O)[C@H](CC(C)C)NC(=O)[C@H](Cc1c[nH]c2ccccc12)NC(=O)[C@H](CCC(N)=O)NC(=O)[C@@H](NC(=O)[C@H](Cc1ccccc1)NC(=O)[C@H](CC(=O)O)NC(=O)[C@H](CCC(N)=O)NC(=O)[C@H](C)NC(=O)[C@H](CCCNC(=N)N)NC(=O)[C@H](CCCNC(=N)N)NC(=O)[C@H](CO)NC(=O)[C@H](CC(=O)O)NC(=O)[C@H](CC(C)C)NC(=O)[C@H](Cc1ccc(O)cc1)NC(=O)[C@H](CCCCN)NC(=O)[C@@H]1CCC(=O)NCCCC[C@H](NC(=O)[C@H](Cc2ccccc2)NC(=O)[C@@H](NC(=O)CNC(=O)[C@H](CCC(N)=O)NC(=O)[C@H](CO)NC(=O)[C@@H](N)Cc2cnc[nH]2)[C@@H](C)O)C(=O)N[C@@H](CO)C(=O)N[C@@H](CC(=O)O)C(=O)N[C@@H](Cc2ccc(O)cc2)C(=O)N1)C(C)C)C(=O)N[C@@H](CC(N)=O)C(=O)N[C@H](C(=O)O)[C@@H](C)O (H-HSQGTFKSDYEKYLDSRRAQDFVQWLMNT-OH; lactam 7-11)
3 | 1.7 nM | 85% | 6.3 nM | CSCC[C@H](NC(=O)[C@H](CC(C)C)NC(=O)[C@H](Cc1c[nH]c2ccccc12)NC(=O)[C@H](CCC(N)=O)NC(=O)[C@@H](NC(=O)[C@H](Cc1ccccc1)NC(=O)[C@H](CC(=O)O)NC(=O)[C@H](CCC(N)=O)NC(=O)[C@H](C)NC(=O)[C@H](CCCN=C(N)N)NC(=O)[C@@H]1CCC(=O)NCCCC[C@H](NC(=O)[C@H](CCCCN)NC(=O)[C@H](CO)NC(=O)[C@H](Cc2ccc(O)cc2)NC(=O)[C@H](CC(=O)O)NC(=O)[C@H](CO)NC(=O)[C@@H](NC(=O)[C@H](Cc2ccccc2)NC(=O)[C@@H](NC(=O)CNC(=O)[C@H](CCC(N)=O)NC(=O)[C@H](CO)NC(=O)[C@@H](N)Cc2c[nH]cn2)[C@@H](C)O)[C@@H](C)O)C(=O)N[C@@H](CC(C)C)C(=O)N[C@@H](CC(=O)O)C(=O)N[C@@H](CO)C(=O)N1)C(C)C)C(=O)N[C@@H](CC(N)=O)C(=O)N[C@H](C(=O)O)[C@@H](C)O (H-HSQGTFTSDYSKKLDSERAQDFVQWLMNT-OH; lactam 13-17)
4 | 0.24 nM | 98% | 0.27 nM | CSCC[C@H](NC(=O)[C@H](CC(C)C)NC(=O)[C@H](Cc1c[nH]c2ccccc12)NC(=O)[C@H](CCC(N)=O)NC(=O)[C@@H](NC(=O)[C@H](Cc1ccccc1)NC(=O)[C@@H]1CCC(=O)NCCCC[C@H](NC(=O)[C@H](CO)NC(=O)[C@H](CC(=O)O)NC(=O)[C@H](CC(C)C)NC(=O)[C@H](Cc2ccc(O)cc2)NC(=O)[C@H](CCCCN)NC(=O)[C@H](CO)NC(=O)[C@H](Cc2ccc(O)cc2)NC(=O)[C@H](CC(=O)O)NC(=O)[C@H](CO)NC(=O)[C@@H](NC(=O)[C@H](Cc2ccccc2)NC(=O)[C@@H](NC(=O)CNC(=O)[C@H](CCC(N)=O)NC(=O)[C@H](CO)NC(=O)[C@@H](N)Cc2c[nH]cn2)[C@@H](C)O)[C@@H](C)O)C(=O)N[C@@H](CCCN=C(N)N)C(=O)N[C@@H](C)C(=O)N[C@@H](CCC(N)=O)C(=O)N1)C(C)C)C(=O)N[C@@H](CC(N)=O)C(=O)N[C@H](C(=O)O)[C@@H](C)O
5 | 6.4 nM |  |  | CSCC[C@H](NC(=O)[C@H](CC(C)C)NC(=O)[C@H](Cc1c[nH]c2ccccc12)NC(=O)[C@H](CCC(N)=O)NC(=O)[C@@H](NC(=O)[C@H](Cc1ccccc1)NC(=O)[C@H](CC(=O)O)NC(=O)[C@H](CCC(N)=O)NC(=O)[C@H](C)NC(=O)[C@H](CCCNC(=N)N)NC(=O)[C@H](CCCNC(=N)N)NC(=O)[C@H](CO)NC(=O)[C@H](CC(=O)O)NC(=O)[C@H](CC(C)C)NC(=O)[C@H](Cc1ccc(O)cc1)NC(=O)[C@H](CS)NC(=O)[C@H](CO)NC(=O)[C@H](Cc1ccc(O)cc1)NC(=O)[C@H](CC(=O)O)NC(=O)[C@H](CO)NC(=O)[C@H](CS)NC(=O)[C@H](Cc1ccccc1)NC(=O)[C@@H](NC(=O)CNC(=O)[C@H](CCC(N)=O)NC(=O)[C@H](CO)NC(=O)[C@@H](N)Cc1cnc[nH]1)[C@@H](C)O)C(C)C)C(=O)N[C@@H](CC(N)=O)C(=O)N[C@H](C(=O)O)[C@@H](C)O (H-HSQGTFCSDYSCYLDSRRAQDFVQWLMNT-OH)
6 |  | 17% | 47 nM | CSCC[C@H](NC(=O)[C@H](CC(C)C)NC(=O)[C@H](Cc1c[nH]c2ccccc12)NC(=O)[C@H](CCC(N)=O)NC(=O)[C@@H](NC(=O)[C@H](Cc1ccccc1)NC(=O)[C@H](CC(=O)O)NC(=O)[C@H](CCC(N)=O)NC(=O)[C@H](C)NC(=O)[C@H](CCCN=C(N)N)NC(=O)[C@H](CCCN=C(N)N)NC(=O)[C@H](CO)NC(=O)[C@H](CC(=O)O)NC(=O)[C@H](CC(C)C)NC(=O)[C@H](Cc1ccc(O)cc1)NC(=O)[C@H](CCCCN)NC(=O)[C@@H]1CCC(=O)NCCCC[C@H](NC(=O)[C@H](Cc2ccccc2)NC(=O)[C@@H](NC(=O)CNC(=O)[C@H](CCC(N)=O)NC(=O)[C@H](CO)NC(=O)[C@@H](N)Cc2c[nH]cn2)[C@@H](C)O)C(=O)N[C@@H](CO)C(=O)N[C@@H](CC(=O)O)C(=O)N[C@@H](Cc2ccc(O)cc2)C(=O)N1)C(C)C)C(=O)N[C@@H](CC(N)=O)C(=O)N[C@H](C(=O)O)[C@@H](C)O (H-HSQGTFKSDYEKYLDSRRAQDFVQWLMNT-OH; lactam 7-11)
7 | 5.6 nM |  |  | CSCC[C@H](NC(=O)[C@H](CC(C)C)NC(=O)[C@H](Cc1c[nH]c2ccccc12)NC(=O)[C@H](CCC(N)=O)NC(=O)[C@@H](NC(=O)[C@H](Cc1ccccc1)NC(=O)[C@H](CC(=O)O)NC(=O)[C@H](CCC(N)=O)NC(=O)[C@H](C)NC(=O)[C@H](CCCN=C(N)N)NC(=O)[C@H](CCCN=C(N)N)NC(=O)[C@H](CO)NC(=O)[C@H](CC(=O)O)NC(=O)[C@H](CC(C)C)NC(=O)[C@H](Cc1ccc(O)cc1)NC(=O)[C@H](CCCCN)NC(=O)[C@H](CO)NC(=O)[C@H](Cc1ccc(O)cc1)NC(=O)[C@H](CC(=O)O)NC(=O)[C@H](CO)NC(=O)[C@H](CS)NC(=O)[C@H](Cc1ccccc1)NC(=O)[C@@H](NC(=O)CNC(=O)[C@H](CCC(N)=O)NC(=O)[C@H](CS)NC(=O)[C@@H](N)Cc1c[nH]cn1)[C@@H](C)O)C(C)C)C(=O)N[C@@H](CC(N)=O)C(=O)N[C@H](C(=O)O)[C@@H](C)O (H-HCQGTFCSDYSKYLDSRRAQDFVQWLMNT-OH)
